Data from ChEMBL document CHEMBL4725355, “Design, Synthesis, and Preclinical Evaluation of 3-Methyl-6-(5-thiophenyl)-1,3-dihydro-imidazo[4,5-b]pyridin-2-ones as Selective GluN2B Negative Allosteric Modulators for the Treatment of Mood Disorders” (J Med Chem, 2020).
pIC50, pKi: −log10 of the molar value.

Tests used:
[1] = Solubility of compound in 100% polyethylene glycol 400 at 0.5 mg/ml; assay type: physicochemical
[2] = AUC (infinity) in Sprague-Dawley rat at 0.1 mg/kg, iv or 0.5 mg/kg, po by LC-MS/MS analysis; assay type: ADME, organism-based; parameters: dose 0.5 mg/kg; conditions: in vivo
Procedure, shortened: (§1)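 Rat PK with IV and PO dosing, n=3. The usual doses were 0.5 mg/kg IV and 2.5 mg/kg PO in 20% HP-β-CD. One compound was instead given at 0.1 mg/kg IV and 0.5 mg/kg PO.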

[3] = Ex vivo receptor occupancy at GluN2B in Sprague-Dawley rat assessed as 3-[3H] 1-(azetidin-1-yl)-2-[6-(4-fluoro-3-methyl-phenyl)pyrrolo[3,2-b]pyridin-1-yl]-ethanone labelling at 3 mg/kg, po measured after 0.5 hrs by autoradiography; assay type: functional
Procedure, shortened: (§2)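 Rats dosed orally at 3 mg/kg in 20% HP-β-CD; brains taken at 0.5, 2 and 6 h. Ex vivo autoradiography of brain slices with the ³H pyrrolo[3,2-b]pyridine GluN2B tracer. Labelling expressed relative to matching brain areas of vehicle-treated animals; n=2, ± SEM.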

[4] = Metabolic stability in rat liver microsomes assessed as extraction ratio at 1 uM after 5 to 60 mins in presence of NADPH by LC-MS/MS analysis; assay type: ADME, Microsome; conditions: time 5-60 min, read-out: ERH
Procedure, shortened: (§3)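 Human and rat liver microsomes, run in duplicate; stability reported as microsomal extraction ratio.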

[5] = Tmax in Sprague-Dawley rat at 0.1 mg/kg, iv or 0.5 mg/kg, po by LC-MS/MS analysis; assay type: ADME, organism-based; conditions: in vivo
Procedure, shortened: (§4)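 Rat PK with doses of 0.1 mg/kg i.v. and 0.5 mg/kg p.o., vehicle 20% HP-β-CD. n=3, values given as mean ± SD.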

[6] = Solubility of compound in 30% sulfobutylether-beta-cyclodextrin at 0.5 mg/ml; assay type: physicochemical
Procedure, shortened: (§5)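 Solubility of the compound assessed in dosing excipients, including 30% SBE-β-CD, 50% PEG-400 and 20% HP-β-CD. The aim was a solution usable for rat dosing; the 20% HP-β-CD formulation was checked for a 0.1 mg/mL solution to support a 0.5 mg/kg dose.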

[7] = Efflux ratio of apparent permeability across basolateral to apical side over apical to basolateral side in MDCK-MDR1 cells at 5 uM measured after 60 mins by LC-MS/MS analysis; assay type: ADME, cell-based, Canis lupus familiaris; conditions: dog
Procedure, shortened: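 MDCK-MDR1 cells, passages 6-30, seeded at 3.4×10^5 cells/cm² and cultured 3 days. Test compound at 5 µM final (1% DMSO) in HBSS, pH 7.4, applied to the donor side. A→B and B→A runs at 37 °C for 60 min, in duplicate, quantified by LC/MS/MS. Efflux ratio taken as B-A/A-B; monolayer integrity checked by lucifer yellow.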

[8] = Oral bioavailability in Sprague-Dawley rat at 0.5 mg/kg by LC-MS/MS analysis; assay type: ADME, organism-based; conditions: in vivo
[9] = Displacement of 3-[3H] 1-(azetidin-1-yl)-2-[6-(4-fluoro-3-methyl-phenyl)pyrrolo[3,2-b]pyridin-1-yl]ethanone from GluN1a/GluN2B receptor in rat cortex membranes measured after 2 hrs by liquid scintillation counting method; assay type: cell membranes
Procedure, shortened: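 Rat adult cortex was homogenized in 50 mM Tris pH 7.4, and membranes were washed by centrifugation. Membranes were incubated with the [3H] pyrrolopyridine tracer and test compound for 2 h at room temperature with shaking. Non-specific binding was defined with 10 µM CP-101,606. Bound tracer was separated by filtration on PEI-soaked GF/B filters and counted by liquid scintillation. Ki was obtained from a competition fit using tracer Kd; three independent runs in duplicate.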

[10] = Cmax in Sprague-Dawley rat brain at 3 mg/kg, po after 2 hrs by LC-MS/MS analysis; assay type: ADME, organism-based; parameters: route oral, dose 3 mg/kg, time 2 hrs
Procedure, shortened: (§6)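 Oral dose of 3 mg/kg in 20% HP-β-CD to rats. Brain concentration was measured alongside ex vivo GluN2B occupancy over a 6 h time course (0.5, 2 and 6 h), n=2.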

[11] = Cmax in Sprague-Dawley rat brain at 3 mg/kg, po after 6 hrs by LC-MS/MS analysis; assay type: ADME, organism-based; parameters: route oral, dose 3 mg/kg, time 6 hrs; procedure, shortened: as §6
[12] = target: Voltage-gated inwardly rectifying potassium channel KCNH2 (Homo sapiens, UniProt Q12809); assay: Inhibition of human ERG expressed in CHO cells measured after 5 mins by Qpatch method; assay type: cell-based
Voltage-gated inwardly rectifying potassium channel KCNH2, sequence (Q12809 whole entry): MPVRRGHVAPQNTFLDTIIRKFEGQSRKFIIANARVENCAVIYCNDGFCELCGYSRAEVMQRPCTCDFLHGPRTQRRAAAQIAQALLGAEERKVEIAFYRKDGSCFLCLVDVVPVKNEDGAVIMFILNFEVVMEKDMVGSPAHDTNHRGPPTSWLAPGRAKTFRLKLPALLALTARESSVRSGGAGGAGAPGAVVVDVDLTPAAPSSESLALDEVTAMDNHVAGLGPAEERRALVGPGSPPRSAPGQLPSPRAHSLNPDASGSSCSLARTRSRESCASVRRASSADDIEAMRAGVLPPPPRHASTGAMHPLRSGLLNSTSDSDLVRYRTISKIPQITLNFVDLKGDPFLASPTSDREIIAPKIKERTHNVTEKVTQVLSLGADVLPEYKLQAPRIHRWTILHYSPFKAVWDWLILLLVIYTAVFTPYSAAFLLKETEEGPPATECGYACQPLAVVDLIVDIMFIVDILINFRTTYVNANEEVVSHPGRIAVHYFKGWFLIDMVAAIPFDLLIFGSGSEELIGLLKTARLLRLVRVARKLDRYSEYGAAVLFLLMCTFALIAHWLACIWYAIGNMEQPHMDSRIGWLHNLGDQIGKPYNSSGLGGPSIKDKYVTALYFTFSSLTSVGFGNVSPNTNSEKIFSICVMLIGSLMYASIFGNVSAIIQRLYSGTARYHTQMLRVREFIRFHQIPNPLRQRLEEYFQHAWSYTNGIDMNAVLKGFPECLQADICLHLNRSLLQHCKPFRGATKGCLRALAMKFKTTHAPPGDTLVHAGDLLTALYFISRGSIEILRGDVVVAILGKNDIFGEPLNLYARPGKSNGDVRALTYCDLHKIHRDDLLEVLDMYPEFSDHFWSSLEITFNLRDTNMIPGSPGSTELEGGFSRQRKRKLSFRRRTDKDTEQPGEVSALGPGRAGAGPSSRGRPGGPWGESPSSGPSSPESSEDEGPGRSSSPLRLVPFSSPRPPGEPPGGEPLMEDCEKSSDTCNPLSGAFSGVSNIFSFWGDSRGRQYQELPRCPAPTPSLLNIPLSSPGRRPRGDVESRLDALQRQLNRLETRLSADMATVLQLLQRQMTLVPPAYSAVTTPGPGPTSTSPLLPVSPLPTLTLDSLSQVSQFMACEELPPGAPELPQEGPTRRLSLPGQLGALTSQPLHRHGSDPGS
Procedure, shortened: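 CHO cells stably expressing hERG, whole-cell QPatch. Vehicle applied 5 min, then 0.3, 3.0, 10 and 30 µM in rising order, each concentration applied twice. Current measured after 5 min as the average of 3 voltage pulses; block taken relative to vehicle pretreatment, mean ± SEM.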

[13] = Half life in Sprague-Dawley rat at 0.1 mg/kg, iv or 0.5 mg/kg, po by LC-MS/MS analysis; assay type: ADME, organism-based; conditions: in vivo
Procedure, shortened: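 Rat PK with 0.1 mg/kg i.v. and 0.5 mg/kg p.o. doses, n=3 ± SD.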

[14] = Solubility of compound in 20% hydroxypropyl-beta-cyclodextrin at 0.1 mg/ml; assay type: physicochemical; procedure, shortened: as §5
[15] = Solubility of compound in phosphate buffer at pH 2 measured after 3 days; assay type: physicochemical; conditions: time 3 day
Procedure, shortened: (§7)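 Solubility in aqueous buffer at pH 2 and pH 7, and in simulated gastric and intestinal fluids.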

[16] = Ex vivo receptor occupancy at GluN2B in Sprague-Dawley rat assessed as 3-[3H] 1-(azetidin-1-yl)-2-[6-(4-fluoro-3-methyl-phenyl)pyrrolo[3,2-b]pyridin-1-yl]-ethanone labelling at 3 mg/kg, po measured after 6 hrs by autoradiography; assay type: functional; procedure, shortened: as §2
[17] = Volume of distribution at steady state in Sprague-Dawley rat at 0.1 mg/kg, iv or 0.5 mg/kg, po by LC-MS/MS analysis; assay type: ADME, organism-based; conditions: in vivo, read-out: Vdss; procedure, shortened: as §4
[18] = Ex vivo receptor occupancy at GluN2B in Sprague-Dawley rat assessed as 3-[3H] 1-(azetidin-1-yl)-2-[6-(4-fluoro-3-methyl-phenyl)pyrrolo[3,2-b]pyridin-1-yl]-ethanone labelling at 3 mg/kg, po measured after 2 hrs by autoradiography; assay type: functional; procedure, shortened: as §2
[19] = Clearance in Sprague-Dawley rat at 0.1 mg/kg, iv by LC-MS/MS analysis; assay type: ADME, organism-based; conditions: in vivo; procedure, shortened: as §1
[20] = Solubility of compound in phosphate buffer at pH 7 measured after 3 days; assay type: physicochemical; conditions: time 3 day; procedure, shortened: as §7
[21] = Negative allosteric modulation of human GluN1a/GluN2B receptor expressed in CHO cells assessed as inhibition of glutamate and glycine-induced calcium flux preincubated for 5 mins followed by glutamate and glycine addition and measured after 5 mins by calcium 5 dye based FLIPR assay; assay type: cell-based
Procedure, shortened: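 Tet-On CHO T-Rex cells expressing hGluN1a with GluN2A, 2B, 2C or 2D, plated at 20,000 cells/well and induced 24 h before the assay in the presence of ketamine. Cells loaded 1 h at room temperature with Calcium 5 dye, pH 7.4 HEPES buffer. Compound added 5 min, then glutamate (~EC80) plus 10 µM glycine for 5 min; FLIPR fluorescence normalized to control wells. Three independent runs in duplicate (two for some).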

[22] = Cmax in Sprague-Dawley rat at 0.1 mg/kg, iv or 0.5 mg/kg, po by LC-MS/MS analysis; assay type: ADME, organism-based; parameters: dose 0.5 mg/kg; conditions: in vivo; procedure, shortened: as §1
[23] = Metabolic stability in human liver microsomes assessed as extraction ratio at 1 uM after 5 to 60 mins in presence of NADPH by LC-MS/MS analysis; assay type: ADME, Microsome; conditions: time 5-60 min, read-out: ERH; procedure, shortened: as §3
[24] = Tmax in Sprague-Dawley rat brain at 3 mg/kg, po by LC-MS/MS analysis; assay type: ADME, organism-based
Procedure, shortened: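 Rats dosed orally at 3 mg/kg in 20% HP-β-CD. Brain concentrations were measured over a 6 h time course (0.5, 2, 6 h) alongside ex vivo GluN2B occupancy, n=2.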

Structure (SMILES): CN(C)C(=O)Cn1c(=O)n(C)c2ncc(-c3ccc(C(F)(F)F)s3)cc21
- solubility [1]: Insoluble
- AUC(0-inf) [2]: 0.912 µg·h/mL
- Occ [3]: 79%
- hepatic extraction ratio at 1 µM [4]: < 0.17
- Tmax [5]: 1 h
- solubility [6]: Insoluble
- efflux ratio at 1 h, 5 µM [7]: 1.4
- bioavailability [8]: 121%
- pKi [9]: 7.92
- Cmax [10]: 1260 ng/g
- Cmax [11]: 598 ng/g
- pIC50 [12]: < 5.00
- half-life [13]: 1.3 h
- solubility [14]: Soluble
- solubility at 72 h [15]: < 4 µM
- Occ [16]: 77%
- Vd [17]: 1.2 L/kg
- Occ [18]: 80%
- clearance [19]: 0.84 L/h/kg
- solubility at 72 h [20]: < 4 µM
- pIC50 [21]: 7.54
- Cmax [22]: 0.188 µg/mL
- hepatic extraction ratio at 1 µM [23]: < 0.3
- Tmax [24]: 2 h
